Assays:
[1] = target: STE20-like serine/threonine-protein kinase (Homo sapiens) (UniProt Q9H2G2); experiment: Inhibition of human recombinant SLK at 40 nM related to control ULK1
[2] = target: Mitogen-activated protein kinase 10 (Homo sapiens) (UniProt P53779); experiment: Inhibition of human recombinant JNK3 at 40 nM related to control ULK1
[3] = target: Serine/threonine-protein kinase PLK2 (Homo sapiens) (UniProt Q9NYY3); experiment: Inhibition of human recombinant PLK2 at 40 nM in presence of ATP by radiometric assay relative to control
Chain of Serine/threonine-protein kinase PLK2 (Homo sapiens) (Q9NYY3 whole entry, looked up): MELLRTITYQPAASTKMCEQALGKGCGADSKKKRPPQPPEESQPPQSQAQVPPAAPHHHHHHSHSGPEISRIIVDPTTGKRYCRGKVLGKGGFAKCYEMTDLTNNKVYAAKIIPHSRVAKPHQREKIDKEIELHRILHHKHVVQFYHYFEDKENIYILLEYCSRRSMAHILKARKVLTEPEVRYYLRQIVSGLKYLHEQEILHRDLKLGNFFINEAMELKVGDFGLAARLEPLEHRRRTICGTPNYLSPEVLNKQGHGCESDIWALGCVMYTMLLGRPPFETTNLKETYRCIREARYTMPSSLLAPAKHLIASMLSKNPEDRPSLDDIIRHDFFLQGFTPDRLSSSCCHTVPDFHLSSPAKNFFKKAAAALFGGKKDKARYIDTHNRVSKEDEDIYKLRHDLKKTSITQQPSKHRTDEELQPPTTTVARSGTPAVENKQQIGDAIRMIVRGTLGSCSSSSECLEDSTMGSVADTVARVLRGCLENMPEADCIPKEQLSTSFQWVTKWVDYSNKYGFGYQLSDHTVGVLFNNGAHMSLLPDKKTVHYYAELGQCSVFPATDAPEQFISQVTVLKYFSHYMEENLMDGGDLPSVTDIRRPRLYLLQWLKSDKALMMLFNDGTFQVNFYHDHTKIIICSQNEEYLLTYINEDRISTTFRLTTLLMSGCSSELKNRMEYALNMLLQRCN

[4] = target: Receptor tyrosine-protein kinase erbB-2 (Homo sapiens) (UniProt P04626); experiment: Inhibition of human recombinant ErbB2 at 40 nM related to control ULK1
[5] = target: T1, Serine/threonine-protein kinase Nek1 (Homo sapiens) (UniProt Q96PY6); experiment: Inhibition of human recombinant NEK1 at 500 nM in presence of ATP by radiometric assay relative to control
T1 sequence (whole entry): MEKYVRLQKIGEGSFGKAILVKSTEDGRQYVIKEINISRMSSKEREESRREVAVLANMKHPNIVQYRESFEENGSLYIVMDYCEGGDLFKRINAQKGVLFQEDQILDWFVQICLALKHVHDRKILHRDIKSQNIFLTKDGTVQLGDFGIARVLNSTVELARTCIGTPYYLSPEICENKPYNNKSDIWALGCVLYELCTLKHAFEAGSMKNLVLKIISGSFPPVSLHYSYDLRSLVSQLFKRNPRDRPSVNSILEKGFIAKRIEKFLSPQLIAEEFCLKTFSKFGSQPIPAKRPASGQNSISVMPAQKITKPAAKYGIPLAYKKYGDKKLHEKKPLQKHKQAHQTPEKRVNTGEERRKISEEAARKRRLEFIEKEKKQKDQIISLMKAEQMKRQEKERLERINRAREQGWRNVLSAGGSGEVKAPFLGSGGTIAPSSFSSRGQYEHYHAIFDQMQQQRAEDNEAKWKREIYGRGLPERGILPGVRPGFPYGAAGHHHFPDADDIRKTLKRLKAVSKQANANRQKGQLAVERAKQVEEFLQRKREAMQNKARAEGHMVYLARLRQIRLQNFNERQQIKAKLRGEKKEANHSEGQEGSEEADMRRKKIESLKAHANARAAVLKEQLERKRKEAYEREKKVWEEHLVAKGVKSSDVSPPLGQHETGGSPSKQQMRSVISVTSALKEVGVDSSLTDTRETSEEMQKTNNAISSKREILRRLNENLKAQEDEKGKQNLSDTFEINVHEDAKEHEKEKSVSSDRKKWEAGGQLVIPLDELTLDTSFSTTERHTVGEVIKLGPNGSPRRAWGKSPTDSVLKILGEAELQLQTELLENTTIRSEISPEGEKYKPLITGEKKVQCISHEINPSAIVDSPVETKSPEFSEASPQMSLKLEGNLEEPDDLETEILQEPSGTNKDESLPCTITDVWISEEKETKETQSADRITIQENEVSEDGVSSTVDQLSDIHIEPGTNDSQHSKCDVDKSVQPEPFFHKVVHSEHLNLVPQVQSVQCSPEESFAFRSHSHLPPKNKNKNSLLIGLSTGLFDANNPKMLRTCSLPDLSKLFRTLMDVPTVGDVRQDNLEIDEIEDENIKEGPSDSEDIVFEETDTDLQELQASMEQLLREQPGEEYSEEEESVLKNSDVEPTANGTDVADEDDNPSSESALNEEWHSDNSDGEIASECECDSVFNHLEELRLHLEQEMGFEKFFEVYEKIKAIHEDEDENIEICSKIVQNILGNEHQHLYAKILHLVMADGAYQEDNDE

[6] = target: Aurora kinase B (Homo sapiens) (UniProt Q96GD4); experiment: Inhibition of human recombinant AurB at 500 nM in presence of ATP by radiometric assay relative to control
Summary of the method: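 Part of a radiometric in vitro activity panel of 327 recombinant human kinases. Each kinase was tested in duplicate at one inhibitor concentration. Activity remaining was expressed as a percentage of the vehicle control, and percent inhibition was taken as 100 minus that value.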

[7] = target: Macrophage-stimulating protein receptor (Homo sapiens) (UniProt Q04912); experiment: Inhibition of human recombinant RON at 500 nM in presence of ATP by radiometric assay relative to control
Chain of Macrophage-stimulating protein receptor (Homo sapiens) (Q04912 25-304 limits assumed): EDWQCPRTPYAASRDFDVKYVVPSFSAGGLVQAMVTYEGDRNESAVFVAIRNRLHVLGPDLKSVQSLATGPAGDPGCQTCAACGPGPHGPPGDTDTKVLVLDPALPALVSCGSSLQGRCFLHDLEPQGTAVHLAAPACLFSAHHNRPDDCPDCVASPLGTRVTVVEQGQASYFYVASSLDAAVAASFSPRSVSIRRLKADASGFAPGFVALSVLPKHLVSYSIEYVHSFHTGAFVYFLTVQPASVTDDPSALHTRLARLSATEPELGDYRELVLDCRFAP
Chain of Macrophage-stimulating protein receptor (Homo sapiens) (Q04912 310-1400 limits assumed): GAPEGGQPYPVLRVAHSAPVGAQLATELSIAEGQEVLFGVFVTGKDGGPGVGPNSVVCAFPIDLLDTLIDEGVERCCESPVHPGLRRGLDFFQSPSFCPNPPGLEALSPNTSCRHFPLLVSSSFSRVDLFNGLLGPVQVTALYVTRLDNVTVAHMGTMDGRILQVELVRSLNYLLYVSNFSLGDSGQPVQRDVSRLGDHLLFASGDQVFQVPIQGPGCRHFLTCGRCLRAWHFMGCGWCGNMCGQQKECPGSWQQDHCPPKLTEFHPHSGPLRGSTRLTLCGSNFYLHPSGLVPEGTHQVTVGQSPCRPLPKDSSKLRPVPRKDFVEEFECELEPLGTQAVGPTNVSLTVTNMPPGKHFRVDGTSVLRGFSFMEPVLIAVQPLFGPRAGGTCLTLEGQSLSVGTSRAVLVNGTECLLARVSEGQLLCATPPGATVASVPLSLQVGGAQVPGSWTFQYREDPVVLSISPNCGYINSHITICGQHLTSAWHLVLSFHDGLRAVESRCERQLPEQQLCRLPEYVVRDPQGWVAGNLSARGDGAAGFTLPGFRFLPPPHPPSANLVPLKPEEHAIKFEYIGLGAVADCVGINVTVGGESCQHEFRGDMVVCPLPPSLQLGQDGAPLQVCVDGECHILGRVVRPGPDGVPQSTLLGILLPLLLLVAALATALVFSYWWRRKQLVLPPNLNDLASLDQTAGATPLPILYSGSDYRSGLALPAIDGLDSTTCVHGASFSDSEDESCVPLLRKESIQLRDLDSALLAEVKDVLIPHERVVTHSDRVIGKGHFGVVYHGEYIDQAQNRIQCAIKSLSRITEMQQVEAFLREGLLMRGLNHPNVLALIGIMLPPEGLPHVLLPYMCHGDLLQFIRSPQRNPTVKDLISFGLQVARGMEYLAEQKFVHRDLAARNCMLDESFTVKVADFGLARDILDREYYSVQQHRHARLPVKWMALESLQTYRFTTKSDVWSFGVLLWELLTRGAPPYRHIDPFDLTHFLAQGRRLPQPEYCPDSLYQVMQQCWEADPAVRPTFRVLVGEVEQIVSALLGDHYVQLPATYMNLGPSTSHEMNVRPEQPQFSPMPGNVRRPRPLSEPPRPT

[8] = target: Mitogen-activated protein kinase 11 (Homo sapiens) (UniProt Q15759); experiment: Inhibition of human recombinant p38beta at 500 nM in presence of ATP by radiometric assay relative to control
[9] = target: Cyclin-dependent kinase 12 (Homo sapiens) (UniProt Q9NYV4); experiment: Inhibition of human recombinant CRK7 at 500 nM related to control ULK1
Chain of Cyclin-dependent kinase 12 (Homo sapiens) (Q9NYV4 whole entry, looked up): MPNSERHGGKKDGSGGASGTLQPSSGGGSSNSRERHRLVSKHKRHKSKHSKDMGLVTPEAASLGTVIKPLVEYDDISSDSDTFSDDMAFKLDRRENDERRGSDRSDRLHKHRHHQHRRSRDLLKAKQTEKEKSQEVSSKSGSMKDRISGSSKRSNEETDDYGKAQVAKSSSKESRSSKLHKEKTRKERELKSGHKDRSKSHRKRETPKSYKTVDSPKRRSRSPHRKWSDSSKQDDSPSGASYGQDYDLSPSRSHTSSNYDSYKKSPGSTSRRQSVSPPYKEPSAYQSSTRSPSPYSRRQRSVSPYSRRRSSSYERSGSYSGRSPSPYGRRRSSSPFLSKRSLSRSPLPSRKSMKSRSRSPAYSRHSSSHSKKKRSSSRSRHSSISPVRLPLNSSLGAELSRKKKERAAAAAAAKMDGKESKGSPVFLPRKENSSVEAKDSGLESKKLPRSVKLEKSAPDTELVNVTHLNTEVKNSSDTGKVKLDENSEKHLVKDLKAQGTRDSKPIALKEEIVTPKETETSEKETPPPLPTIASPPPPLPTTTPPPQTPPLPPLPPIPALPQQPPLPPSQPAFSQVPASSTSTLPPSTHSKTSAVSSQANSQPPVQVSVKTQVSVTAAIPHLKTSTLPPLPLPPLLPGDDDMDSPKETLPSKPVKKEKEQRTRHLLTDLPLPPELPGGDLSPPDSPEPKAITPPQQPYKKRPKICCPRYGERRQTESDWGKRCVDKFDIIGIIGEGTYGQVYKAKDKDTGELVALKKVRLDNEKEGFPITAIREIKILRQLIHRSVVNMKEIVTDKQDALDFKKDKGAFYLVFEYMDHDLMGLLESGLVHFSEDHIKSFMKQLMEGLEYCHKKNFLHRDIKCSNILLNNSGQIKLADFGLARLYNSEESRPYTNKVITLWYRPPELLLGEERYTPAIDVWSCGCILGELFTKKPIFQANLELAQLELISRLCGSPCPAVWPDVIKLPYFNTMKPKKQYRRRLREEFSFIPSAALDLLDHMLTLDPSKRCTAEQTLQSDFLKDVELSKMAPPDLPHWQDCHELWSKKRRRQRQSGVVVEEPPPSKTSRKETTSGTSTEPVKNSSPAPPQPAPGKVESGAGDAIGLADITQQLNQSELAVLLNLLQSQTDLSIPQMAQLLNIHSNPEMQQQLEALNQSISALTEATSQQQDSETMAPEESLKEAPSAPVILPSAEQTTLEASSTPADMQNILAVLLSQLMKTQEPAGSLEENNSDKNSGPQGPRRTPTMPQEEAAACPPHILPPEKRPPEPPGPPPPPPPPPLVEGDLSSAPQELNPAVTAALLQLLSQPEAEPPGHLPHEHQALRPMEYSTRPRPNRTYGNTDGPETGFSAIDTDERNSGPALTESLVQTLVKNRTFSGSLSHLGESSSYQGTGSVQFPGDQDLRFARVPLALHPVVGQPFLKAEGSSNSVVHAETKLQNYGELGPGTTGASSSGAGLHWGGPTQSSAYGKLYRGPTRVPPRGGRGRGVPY

[10] = target: Serine/threonine-protein kinase PLK3 (Homo sapiens) (UniProt Q9H4B4); experiment: Inhibition of human recombinant PLK3 at 500 nM in presence of ATP by radiometric assay relative to control
[11] = target: Death-associated protein kinase 1 (Homo sapiens) (UniProt P53355); experiment: Inhibition of human recombinant DAPK1 at 15 nM in presence of ATP by radiometric assay relative to control
Chain of Death-associated protein kinase 1 (Homo sapiens) (P53355 whole entry, looked up): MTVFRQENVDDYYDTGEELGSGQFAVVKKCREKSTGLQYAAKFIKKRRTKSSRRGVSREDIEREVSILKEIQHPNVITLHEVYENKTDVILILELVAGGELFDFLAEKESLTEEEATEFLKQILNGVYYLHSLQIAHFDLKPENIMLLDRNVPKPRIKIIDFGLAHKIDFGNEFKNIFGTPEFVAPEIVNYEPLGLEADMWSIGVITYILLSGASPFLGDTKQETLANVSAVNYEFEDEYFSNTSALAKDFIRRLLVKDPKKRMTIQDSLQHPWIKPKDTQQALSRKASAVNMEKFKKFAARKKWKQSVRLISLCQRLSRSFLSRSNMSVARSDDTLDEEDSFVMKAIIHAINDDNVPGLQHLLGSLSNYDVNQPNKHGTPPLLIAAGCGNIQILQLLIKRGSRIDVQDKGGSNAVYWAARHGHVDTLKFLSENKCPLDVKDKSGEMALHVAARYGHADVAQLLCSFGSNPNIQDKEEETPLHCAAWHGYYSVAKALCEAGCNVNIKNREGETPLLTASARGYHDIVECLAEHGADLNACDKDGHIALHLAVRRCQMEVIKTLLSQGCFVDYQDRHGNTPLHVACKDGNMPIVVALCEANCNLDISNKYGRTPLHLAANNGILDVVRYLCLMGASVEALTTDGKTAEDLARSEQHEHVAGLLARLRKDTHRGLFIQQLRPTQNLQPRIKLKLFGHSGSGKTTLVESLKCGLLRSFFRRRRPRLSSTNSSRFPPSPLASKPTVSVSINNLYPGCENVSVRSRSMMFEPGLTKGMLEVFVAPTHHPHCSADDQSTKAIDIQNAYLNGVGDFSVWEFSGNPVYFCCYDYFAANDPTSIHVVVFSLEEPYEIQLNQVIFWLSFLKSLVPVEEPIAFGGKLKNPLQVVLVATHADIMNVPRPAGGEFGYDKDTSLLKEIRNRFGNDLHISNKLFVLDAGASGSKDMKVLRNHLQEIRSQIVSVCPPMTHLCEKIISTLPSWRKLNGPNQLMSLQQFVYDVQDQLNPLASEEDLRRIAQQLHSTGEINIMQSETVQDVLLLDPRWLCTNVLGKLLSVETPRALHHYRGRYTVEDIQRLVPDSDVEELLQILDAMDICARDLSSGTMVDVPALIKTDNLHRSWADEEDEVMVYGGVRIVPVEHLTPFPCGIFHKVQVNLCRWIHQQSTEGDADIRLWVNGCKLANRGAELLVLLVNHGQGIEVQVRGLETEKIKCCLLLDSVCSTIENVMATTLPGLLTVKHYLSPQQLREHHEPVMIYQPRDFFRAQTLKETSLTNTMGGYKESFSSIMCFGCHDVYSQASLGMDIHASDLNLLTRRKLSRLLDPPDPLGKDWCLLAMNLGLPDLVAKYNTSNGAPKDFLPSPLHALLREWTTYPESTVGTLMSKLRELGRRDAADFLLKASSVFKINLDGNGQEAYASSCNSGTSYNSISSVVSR

[12] = target: T2, Testis-specific serine/threonine-protein kinase 1 (Homo sapiens) (UniProt Q9BXA7); experiment: Inhibition of human recombinant TSSK1 at 15 nM in presence of ATP by radiometric assay relative to control
T2 sequence (whole entry): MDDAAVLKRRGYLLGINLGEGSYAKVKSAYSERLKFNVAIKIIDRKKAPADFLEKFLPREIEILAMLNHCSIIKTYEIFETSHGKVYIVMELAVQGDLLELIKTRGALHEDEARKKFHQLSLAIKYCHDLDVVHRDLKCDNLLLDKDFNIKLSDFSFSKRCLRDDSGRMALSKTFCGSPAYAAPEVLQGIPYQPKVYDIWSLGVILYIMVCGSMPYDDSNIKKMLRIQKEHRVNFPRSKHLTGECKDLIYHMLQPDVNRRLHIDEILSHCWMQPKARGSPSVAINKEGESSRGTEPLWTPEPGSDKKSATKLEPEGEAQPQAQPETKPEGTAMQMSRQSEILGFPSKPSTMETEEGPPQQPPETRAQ

`O=C(N[C@@H](C1CC1)C(F)(F)F)c1cc(-c2cnn3cc(-c4ccc(F)cc4)cnc23)cs1` showed a fold change (FC) [1] of 0, a fold change (FC) [2] of 0 and an inhibition [3] of 3%. For the same molecule, the fold change (FC) [4] was 0.

With `CNC(=O)c1ccccc1Oc1nc(Nc2cc(OC)c(OC)c(OC)c2)ncc1Br` the inhibition [5] was 8%, the inhibition [6] was 92% and the inhibition [7] was 1%. The inhibition [8] was 2%, the fold change (FC) [9] was 0 and the inhibition [10] was 0%.

`CC(C)[C@H](NC(=O)c1cc(-c2cnn3cc(-c4ccc(OCCN5CCCCC5)cc4)cnc23)cs1)C(F)(F)F` gave an inhibition [11] of 4% and an inhibition [12] of 23%.
